High-throughput results from PubChem.
Compounds with a hit are over-represented: about 1.2% of the library has one in this group of screens.
M1 ag parental: counter-screen for M1 agonists: effect in parental CHO-K1 cells; Fluo-8 calcium fluorescence; scaled to maximal ATP response, vehicle zero; 360,000 compounds, 0.48% hits; activation, % at 3 µM; in the data active = activation above about 15%;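 also: untransfected CHO-K1 host cells lacking M1 receptor as counterscreen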
M1 PAM parental: nonselective activator or artifact in parental CHO-K1 calcium assay | ATP EC20, Fluo-8 calcium fluorescence; 0% at ATP EC20, 100% at ATP max | activation, % at 3 µM | 360,000 compounds, 0.02% hits;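 active = activation above the run cutoff, the mean activation of all test compounds plus 3 SD, cut at about 40% in these data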;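 also: peak over basal fluorescence ratio in a 140 s read after ATP addition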
CHO-K1 Ca antag: nonselective inhibitor or artifact in parental CHO-K1 cells; ATP-induced calcium, Fluo-8 fluorescence; inhibition, % at 3 µM; 360,000 compounds, 0.6% hits; AID 602250;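 active = inhibition above a per-plate cutoff, the plate's mean sample inhibition plus 3 SD, cut at about 24% in these data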
TRPML3 ag: human mucolipin-3 channel agonism; Q8TDD5; HEK293 TRPML3-YFP, Fluo-8 calcium fluorescence; 100% = the carbachol control signal; activation, % at 3 µM; 220,000 compounds, 0.29% hits;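 active = activation above its plate's cutoff, the mean activation of the plate's test wells plus 3 SD, cut at about 12% in these data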
Target sequence (Q8TDD5 whole entry, looked up): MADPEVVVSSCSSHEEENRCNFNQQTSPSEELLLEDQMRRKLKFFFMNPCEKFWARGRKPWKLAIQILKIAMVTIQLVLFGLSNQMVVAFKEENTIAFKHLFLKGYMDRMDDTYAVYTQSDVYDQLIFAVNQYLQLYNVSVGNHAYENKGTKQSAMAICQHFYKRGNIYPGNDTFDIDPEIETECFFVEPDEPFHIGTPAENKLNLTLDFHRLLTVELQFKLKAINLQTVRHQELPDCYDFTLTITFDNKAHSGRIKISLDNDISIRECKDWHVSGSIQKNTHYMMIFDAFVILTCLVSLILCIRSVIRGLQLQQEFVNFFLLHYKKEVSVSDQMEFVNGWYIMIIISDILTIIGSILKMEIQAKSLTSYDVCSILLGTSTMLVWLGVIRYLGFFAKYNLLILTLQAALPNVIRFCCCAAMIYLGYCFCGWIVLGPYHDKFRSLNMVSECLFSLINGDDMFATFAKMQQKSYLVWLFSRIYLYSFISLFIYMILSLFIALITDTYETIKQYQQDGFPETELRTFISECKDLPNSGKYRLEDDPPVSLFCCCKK
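Material: HEK293 cells stably carrying human TRPML3-YFP; compound dosing: single dose, 3 µM final nominal compound, 0.3% DMSO final; incubation: 1-h 37 °C dye load, 5-s basal, 120-s post-compound reads; technique: Fluo-8 intracellular calcium fluorescence, excitation 470-495 nm, emission 515-575 nm; read-out basis: percent activation from peak-to-basal fluorescence ratio, scaled between DMSO and carbachol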
zfTRPN1 agonist: agonists of zebrafish TRPN1 channel; HEK293 zebrafish TRPN1-YFP, Fluo-8 calcium fluorescence; 100% = response to 87 µM carbachol; activation, % at 3 µM; 220,000 compounds, 0.18% hits;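 active = activation above its plate's cutoff, the mean activation of test wells on that plate plus 3 SD, cut at about 19% in these data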
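Material: zebrafish TRPN1-YFP in HEK293 cells; Doses: single test compound dose, 3 µM nominal, 0.3% DMSO; Timing: dye loading 1 h at 37 °C, then 30 min room temperature; Technique: intracellular calcium fluorescence with Fluo-8; Benchmarks: high carbachol 87 µM, low DMSO alone.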
A number is an active result; n = inactive; x = no result given.

SMILES	M1 ag parental	M1 PAM parental	CHO-K1 Ca antag	TRPML3 ag	zfTRPN1 agonist
CC(OC(=O)CNC(=O)c1ccc(Br)cc1)C(=O)NC1CCCCC1C (centres undefined)	n	n	n	x	x
O=C(Cn1cc(COc2ccc(Br)cc2[N+](=O)[O-])nn1)c1ccc(O)cc1	n	n	25	x	x
Cc1cc(C(=O)COc2ccc(C#N)cc2)c(C)n1-c1ccc2c(c1)OCO2	n	n	32	n	n
N#Cc1ccccc1CSc1nc2ccc(NC(=O)c3ccccc3C(=O)O)cc2s1	n	n	31.2	n	n
COc1cccc(-c2cnc3c(NC=O)cc(-c4ccncc4)cn23)c1	n	n	n	x	x
O=C(Nc1cc(C(F)(F)F)cc(C(F)(F)F)c1)O[C@@H]1c2ccccc2[C@@H]2Cc3csc[n+]3[C@H]12	n	n	n	x	x
Cc1cc(C)nc(Nc2nc(C(N)Cc3ccc(Cl)cc3)cs2)n1 (centres undefined)	n	n	n	x	x
COc1ccc(NC(=S)NCCSc2ccc(Cl)cc2)c(OC)c1	n	n	24	n	n
CC1(C(=O)NS(=O)(=O)Cc2ccccc2C(F)(F)F)CCN1C(=O)Cc1cccs1 (centres undefined)	n	n	n	x	x
COc1ccc(C(=O)NCCS(=O)(=O)NCc2ccc3c(c2)OCO3)cc1	n	n	n	x	x
O=S(=O)(/C=C/c1ccccc1)c1ccccc1	n	n	n	n	n
O=C(CSc1ccc2ccccc2n1)c1ccc2c(c1)OCO2	n	n	28	n	n
CC(C)c1nnc(SCC(=O)NCc2ccco2)n1C	n	n	30	n	n
N/C(=N\OC(=O)CCC1CCCC1)c1ccncc1	n	n	n	n	n
CCN(CC)C(=O)C1=C(C)N(CCCOC)C(=O)C(CC(=O)NCCc2ccccn2)C1 (centres undefined)	n	n	29.9	x	x
CCC(C)(C)c1ccc(OCCCC[n+]2cccc(C)c2C)c(C(C)(C)CC)c1	25.5	n	n	n	n
C[C@@H]1CN([C@@H](C)CO)C(=O)CCCn2nncc2CO[C@@H]1CN(C)C(=O)Cc1ccccc1	n	n	n	x	x
COc1ccc(CCNc2ncnc3sc(C)cc23)cc1OC	n	n	32	x	x
CN(C)c1ccc(/C=C2/C[N+](C)(C)C/C(=C/c3ccc(N(C)C)cc3)C2=O)cc1	n	n	n	x	x
COc1ccc(NC2CCCN(C(=O)CCCn3cncn3)C2)cc1 (centres undefined)	18	n	n	x	x
CC1CCCN(S(=O)(=O)c2ccc(Br)s2)C1 (centres undefined)	n	n	n	n	n
O=C(NCc1ccco1)c1[nH]c(C(F)(F)F)nc1-c1ccccc1	n	n	n	x	x
FC(F)(F)c1ccc(-c2cccc3c2C2CC3CCN2Cc2ccc3c(c2)OCO3)cc1 (centres undefined)	n	n	n	x	x
COC(=O)c1nc(-c2ccc(C)cc2)[nH]c1C(C)(C)C	n	n	n	x	x
CCCN=C1CC(C)(C)CC(=O)/C1=C(/O)CCC	17.7	n	n	n	n
SMILES	M1 ag parental	M1 PAM parental	CHO-K1 Ca antag	TRPML3 ag	zfTRPN1 agonist
CCCCNc1nc(NCc2ccccc2)nc2ccccc12	49	n	54	x	x
CCCCCCN=C1CC(C)(C)CC(=O)/C1=C(/O)CCC	n	n	n	n	n
CC(=O)SCC[N+](C)(C)C	n	n	n	x	x
COc1ccc(-c2cc3c(c4c2ccn4C)C2CCC3C2)cc1F (centres undefined)	n	n	24	x	x
CCOC(=O)CN(C(=O)c1snc(C(N)=O)c1N)C(C(=O)NCCC(C)C)c1ccc(C)cc1 (centres undefined)	n	n	n	x	x
Cc1ccc(S(=O)(=O)CCC(=O)Nc2cccc([N+](=O)[O-])c2)cc1	n	n	n	n	n
NC(=O)CCC(C(=O)O)N1C(=O)C2C3CCC(C3)C2C1=O (centres undefined)	n	n	n	x	x
Cc1ccc(S(=O)(=O)CC(c2ccccc2)N2CCCCC2)cc1 (centres undefined)	n	n	27	n	n
NC(=O)CN1CCOCCOCCN(CC(N)=O)CCOCCOCC1	n	n	49	n	n
O=C(NCC1CCCO1)Nc1cc(Cl)cc(Cl)c1 (centres undefined)	n	n	24.8	n	n
N#Cc1cc(C(=O)c2cc(F)ccc2O)cn(-c2nccs2)c1=O	54.9	n	n	22.5	28.3
CCC1CCCCN1CCCNC(=O)C1CCC(CNS(=O)(=O)c2c(C)cc(C)cc2C)CC1 (centres undefined)	n	n	24.5	x	x
